# Laboratory results: ChEMBL document CHEMBL2331324, “Synthesis and biological evaluation of guanidino analogues of roscovitine” (Eur J Med Chem, 2013)
# What was measured:
# [1] = target: Glycogen synthase kinase-3 beta (Homo sapiens) (UniProt P49841); assay: Inhibition of recombinant GSK3b (unknown origin) assessed as residual activity using [gamma-33P]ATP as substrate at 1 uM
# How it was run: (§1)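 Recombinant kinase panel screened at 1 µM in duplicate. Reactions started with [γ-33P]ATP (800 cpm/pmol) at 5, 20 or 50 µM, chosen to sit at or below each enzyme's ATP Km. Stopped with phosphoric acid and spotted onto P81 filters. Result given as residual kinase activity.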
# [2] = target: 5'-AMP-activated protein kinase catalytic subunit alpha-2 (Homo sapiens) (UniProt P54646); assay: Inhibition of recombinant AMPK (unknown origin) assessed as residual activity using [gamma-33P]ATP as substrate at 1 uM; how it was run: as §1
# [3] = target: Serine/threonine-protein kinase 3 (Homo sapiens) (UniProt Q13188); assay: Inhibition of recombinant MST2 (unknown origin) assessed as residual activity using [gamma-33P]ATP as substrate at 1 uM
# How it was run: (§2)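 Selectivity panel run under previously published conditions. Screened at 1 μM in duplicate. Reactions started with [γ-33P]ATP (800 cpm/pmol) at 5, 20 or 50 μM, chosen to be at or below each enzyme's ATP Km. Stopped with phosphoric acid, spotted onto P81 filters. Result expressed as residual kinase activity.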
# [4] = target: Serine/threonine-protein kinase 33 (Homo sapiens) (UniProt Q9BYT3); assay: Inhibition of recombinant STK33 (unknown origin) assessed as residual activity using [gamma-33P]ATP as substrate at 1 uM
# How it was run: (§3)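 Kinase panel screen with each compound at 1 µM, in duplicate. Reactions were started with [γ-33P]ATP (800 cpm/pmol) at 5, 20 or 50 µM, chosen per enzyme to be at or below its ATP Km. Reactions were stopped with phosphoric acid and spotted onto P81 filters. Results are given as residual kinase activity.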
# [5] = target: Serine/threonine-protein kinase Nek2 (Homo sapiens) (UniProt P51955); assay: Inhibition of recombinant NEK2a (unknown origin) assessed as residual activity using [gamma-33P]ATP as substrate at 1 uM; how it was run: as §2
# [6] = target: Mitogen-activated protein kinase 9 (Homo sapiens) (UniProt P45984); assay: Inhibition of recombinant JNK2 (unknown origin) assessed as residual activity using [gamma-33P]ATP as substrate at 1 uM; how it was run: as §2
# Sequence of Mitogen-activated protein kinase 9 (Homo sapiens) (P45984 whole entry, looked up): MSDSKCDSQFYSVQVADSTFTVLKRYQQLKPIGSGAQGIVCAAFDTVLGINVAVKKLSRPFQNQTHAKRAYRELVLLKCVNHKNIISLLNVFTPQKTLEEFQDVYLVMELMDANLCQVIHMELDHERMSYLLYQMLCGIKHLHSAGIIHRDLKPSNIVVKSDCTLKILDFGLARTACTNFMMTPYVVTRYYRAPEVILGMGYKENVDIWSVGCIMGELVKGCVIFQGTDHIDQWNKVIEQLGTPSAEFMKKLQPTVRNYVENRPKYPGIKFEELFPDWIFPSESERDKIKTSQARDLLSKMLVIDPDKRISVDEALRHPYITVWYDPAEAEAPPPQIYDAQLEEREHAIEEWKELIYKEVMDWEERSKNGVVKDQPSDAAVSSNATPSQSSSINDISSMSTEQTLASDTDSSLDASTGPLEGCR
# [7] = target: Cyclin-dependent kinase 1/cyclin B1 (Homo sapiens, UniProt P06493); assay: Inhibition of recombinant CDK1/cyclin B (unknown origin) using histone H1 as substrate in presence of [gamma-33P]ATP; format: protein-complex assay
# [8] = target: Ribosomal protein S6 kinase alpha-3 (Homo sapiens) (UniProt P51812); assay: Inhibition of recombinant RSK2 (unknown origin) assessed as residual activity using [gamma-33P]ATP as substrate at 1 uM; how it was run: as §3
# Sequence of Ribosomal protein S6 kinase alpha-3 (Homo sapiens) (P51812 whole entry): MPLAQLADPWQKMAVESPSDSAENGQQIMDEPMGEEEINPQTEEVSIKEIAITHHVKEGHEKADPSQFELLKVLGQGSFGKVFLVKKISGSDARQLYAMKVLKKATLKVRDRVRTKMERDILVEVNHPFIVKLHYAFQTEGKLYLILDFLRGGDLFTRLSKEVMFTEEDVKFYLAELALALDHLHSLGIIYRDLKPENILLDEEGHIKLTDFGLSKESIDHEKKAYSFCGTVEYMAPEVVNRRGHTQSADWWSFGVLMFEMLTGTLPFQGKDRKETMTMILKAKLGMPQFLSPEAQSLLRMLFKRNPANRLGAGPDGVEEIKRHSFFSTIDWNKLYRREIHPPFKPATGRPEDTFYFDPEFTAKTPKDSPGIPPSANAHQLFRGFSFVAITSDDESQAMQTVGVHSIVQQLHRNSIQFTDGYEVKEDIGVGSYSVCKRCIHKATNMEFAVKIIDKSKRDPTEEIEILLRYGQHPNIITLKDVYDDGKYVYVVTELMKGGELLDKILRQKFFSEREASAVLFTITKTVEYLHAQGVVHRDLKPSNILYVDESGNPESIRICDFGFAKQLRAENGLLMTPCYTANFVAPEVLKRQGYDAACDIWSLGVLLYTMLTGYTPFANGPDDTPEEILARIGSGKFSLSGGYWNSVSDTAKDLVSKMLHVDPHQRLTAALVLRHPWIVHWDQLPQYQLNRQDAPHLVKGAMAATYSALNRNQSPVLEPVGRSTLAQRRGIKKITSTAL
# [9] = target: Tyrosine-protein kinase Lck (Homo sapiens) (UniProt P06239); assay: Inhibition of recombinant LCK (unknown origin) assessed as residual activity using [gamma-33P]ATP as substrate at 1 uM; how it was run: as §2
# Sequence of Tyrosine-protein kinase Lck (Homo sapiens) (P06239 2-509 limits assumed): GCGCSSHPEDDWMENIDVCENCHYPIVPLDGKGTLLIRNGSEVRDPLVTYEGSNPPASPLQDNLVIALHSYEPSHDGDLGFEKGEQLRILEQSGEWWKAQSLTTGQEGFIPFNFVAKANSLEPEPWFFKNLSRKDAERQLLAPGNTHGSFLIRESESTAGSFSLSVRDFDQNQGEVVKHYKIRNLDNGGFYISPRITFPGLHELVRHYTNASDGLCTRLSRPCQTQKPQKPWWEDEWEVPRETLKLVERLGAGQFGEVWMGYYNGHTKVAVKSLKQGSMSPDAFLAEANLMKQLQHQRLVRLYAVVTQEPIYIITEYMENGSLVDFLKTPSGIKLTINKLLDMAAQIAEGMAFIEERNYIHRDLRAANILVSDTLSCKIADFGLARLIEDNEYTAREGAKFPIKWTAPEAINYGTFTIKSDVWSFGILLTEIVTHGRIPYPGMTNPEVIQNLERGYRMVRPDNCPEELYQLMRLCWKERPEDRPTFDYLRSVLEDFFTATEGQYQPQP
# [10] = target: Ephrin type-B receptor 4 (Homo sapiens) (UniProt P54760); assay: Inhibition of recombinant EPH-B4 (unknown origin) assessed as residual activity using [gamma-33P]ATP as substrate at 1 uM; how it was run: as §1
# [11] = target: Mitogen-activated protein kinase 1 (Homo sapiens) (UniProt P28482); assay: Inhibition of recombinant ERK2 (unknown origin) assessed as residual activity using [gamma-33P]ATP as substrate at 1 uM; how it was run: as §1
# Sequence of Mitogen-activated protein kinase 1 (Homo sapiens) (P28482 whole entry): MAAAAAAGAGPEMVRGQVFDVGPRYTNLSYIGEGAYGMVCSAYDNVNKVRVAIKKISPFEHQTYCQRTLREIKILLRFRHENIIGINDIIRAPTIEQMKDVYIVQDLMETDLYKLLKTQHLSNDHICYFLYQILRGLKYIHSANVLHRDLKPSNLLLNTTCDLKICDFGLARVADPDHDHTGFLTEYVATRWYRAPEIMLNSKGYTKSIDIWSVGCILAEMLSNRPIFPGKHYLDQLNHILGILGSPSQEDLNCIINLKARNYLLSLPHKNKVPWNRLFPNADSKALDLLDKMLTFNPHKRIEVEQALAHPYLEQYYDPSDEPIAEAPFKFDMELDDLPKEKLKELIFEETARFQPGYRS
# [12] = target: Mitogen-activated protein kinase 3 (Homo sapiens) (UniProt P27361); assay: Inhibition of recombinant ERK1 (unknown origin) assessed as residual activity using [gamma-33P]ATP as substrate at 1 uM; how it was run: as §1
# Sequence of Mitogen-activated protein kinase 3 (Homo sapiens) (P27361 whole entry): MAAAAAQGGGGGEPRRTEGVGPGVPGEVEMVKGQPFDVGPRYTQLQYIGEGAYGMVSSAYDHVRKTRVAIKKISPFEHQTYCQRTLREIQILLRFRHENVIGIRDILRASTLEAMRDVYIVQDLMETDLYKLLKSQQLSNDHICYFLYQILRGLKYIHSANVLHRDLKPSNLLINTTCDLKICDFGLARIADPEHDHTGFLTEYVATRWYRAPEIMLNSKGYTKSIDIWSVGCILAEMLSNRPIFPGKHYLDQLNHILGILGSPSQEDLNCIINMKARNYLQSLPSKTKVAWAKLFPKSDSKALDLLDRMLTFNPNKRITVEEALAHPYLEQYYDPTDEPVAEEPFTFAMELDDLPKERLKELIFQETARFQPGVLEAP
# [13] = target: Dual specificity tyrosine-phosphorylation-regulated kinase 2 (Homo sapiens) (UniProt Q92630); assay: Inhibition of recombinant DYRK2 (unknown origin) assessed as residual activity using [gamma-33P]ATP as substrate at 1 uM; how it was run: as §1
# [14] = target: Serine/threonine-protein kinase Chk1 (Homo sapiens) (UniProt O14757); assay: Inhibition of recombinant CHK1 (unknown origin) assessed as residual activity using [gamma-33P]ATP as substrate at 1 uM; how it was run: as §1
# Sequence of Serine/threonine-protein kinase Chk1 (Homo sapiens) (O14757 whole entry): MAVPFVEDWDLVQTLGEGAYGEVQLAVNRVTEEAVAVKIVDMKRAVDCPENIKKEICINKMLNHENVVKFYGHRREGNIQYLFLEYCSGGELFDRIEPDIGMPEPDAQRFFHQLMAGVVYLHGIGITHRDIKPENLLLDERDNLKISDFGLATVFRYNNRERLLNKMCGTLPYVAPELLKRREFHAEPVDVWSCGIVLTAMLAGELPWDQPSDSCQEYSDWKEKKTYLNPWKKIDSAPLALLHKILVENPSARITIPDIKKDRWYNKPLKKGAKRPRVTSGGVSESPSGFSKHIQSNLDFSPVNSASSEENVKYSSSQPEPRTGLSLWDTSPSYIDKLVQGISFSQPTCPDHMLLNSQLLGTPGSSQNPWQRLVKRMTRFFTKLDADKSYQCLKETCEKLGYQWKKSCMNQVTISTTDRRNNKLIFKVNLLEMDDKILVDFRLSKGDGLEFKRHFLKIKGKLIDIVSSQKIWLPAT
# [15] = target: Calcium/calmodulin-dependent protein kinase kinase 2 (Homo sapiens) (UniProt Q96RR4); assay: Inhibition of recombinant CAMKKbeta (unknown origin) assessed as residual activity using [gamma-33P]ATP as substrate at 1 uM; how it was run: as §1
# [16] = target: Cyclin-dependent kinase 2/cyclin E1 (Homo sapiens, UniProt P24941); assay: Inhibition of recombinant CDK2/cyclin E (unknown origin) using histone H1 as substrate in presence of [gamma-33P]ATP; format: protein-complex assay
# [17] = target: Homeodomain-interacting protein kinase 2 (Homo sapiens) (UniProt Q9H2X6); assay: Inhibition of recombinant HIPK2 (unknown origin) assessed as residual activity using [gamma-33P]ATP as substrate at 1 uM; how it was run: as §1
# [18] = target: MAP kinase-activated protein kinase 2 (Homo sapiens) (UniProt P49137); assay: Inhibition of recombinant MAPKAPK2 (unknown origin) assessed as residual activity using [gamma-33P]ATP as substrate at 1 uM; how it was run: as §2
# [19] = target: Protein kinase C gamma type (Homo sapiens) (UniProt P05129); assay: Inhibition of recombinant PKCgamma (unknown origin) assessed as residual activity using [gamma-33P]ATP as substrate at 1 uM; how it was run: as §2
# [20] = target: Serine/threonine-protein kinase 26 (Homo sapiens) (UniProt Q9P289); assay: Inhibition of recombinant MST4 (unknown origin) assessed as residual activity using [gamma-33P]ATP as substrate at 1 uM; how it was run: as §2
# Sequence of Serine/threonine-protein kinase 26 (Homo sapiens) (Q9P289 2-416 limits assumed): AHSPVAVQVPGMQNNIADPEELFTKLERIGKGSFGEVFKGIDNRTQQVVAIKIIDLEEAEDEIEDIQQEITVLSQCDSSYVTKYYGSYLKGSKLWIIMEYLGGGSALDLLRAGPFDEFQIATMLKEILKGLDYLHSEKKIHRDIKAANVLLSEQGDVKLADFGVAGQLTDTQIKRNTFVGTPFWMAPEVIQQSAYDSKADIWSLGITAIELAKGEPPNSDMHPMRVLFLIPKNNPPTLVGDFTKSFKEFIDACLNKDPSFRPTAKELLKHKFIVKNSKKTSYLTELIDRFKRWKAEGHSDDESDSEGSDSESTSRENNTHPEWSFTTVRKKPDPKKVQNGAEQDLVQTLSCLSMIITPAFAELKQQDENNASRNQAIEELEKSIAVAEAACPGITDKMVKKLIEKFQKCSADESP
# [21] = target: Homeodomain-interacting protein kinase 1 (Homo sapiens) (UniProt Q86Z02); assay: Inhibition of recombinant HIPK1 (unknown origin) assessed as residual activity using [gamma-33P]ATP as substrate at 1 uM; how it was run: as §1
# [22] = target: Aurora kinase A/B (Homo sapiens) (UniProt Q96GD4+O14965); assay: Activity at Aurora kinase A/B in human MCF7 cells assessed as histone H3 phosphorylation at Ser10 at 100 uM after 24 hrs by flow cytometry relative to untreated control; format: cell-based
# How it was run: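 Flow cytometry on MCF7 cells exposed 24 h to 100 µM. About one million cells fixed in 90% methanol, rehydrated, and labelled with primary antibody to pH3 Ser10, then an Alexa Fluor 488 secondary. Alexa read at 488/525 nm (ex/em). The value is the fraction of pH3-positive cells in treated cultures divided by that in untreated control.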
# [23] = target: Insulin receptor-related protein (Homo sapiens) (UniProt P14616); assay: Inhibition of recombinant IRR (unknown origin) assessed as residual activity using [gamma-33P]ATP as substrate at 1 uM; how it was run: as §1
# [24] = target: Interleukin-1 receptor-associated kinase 4 (Homo sapiens) (UniProt Q9NWZ3); assay: Inhibition of recombinant IRAK4 (unknown origin) assessed as residual activity using [gamma-33P]ATP as substrate at 1 uM; how it was run: as §1
# Sequence of Interleukin-1 receptor-associated kinase 4 (Homo sapiens) (Q9NWZ3 whole entry): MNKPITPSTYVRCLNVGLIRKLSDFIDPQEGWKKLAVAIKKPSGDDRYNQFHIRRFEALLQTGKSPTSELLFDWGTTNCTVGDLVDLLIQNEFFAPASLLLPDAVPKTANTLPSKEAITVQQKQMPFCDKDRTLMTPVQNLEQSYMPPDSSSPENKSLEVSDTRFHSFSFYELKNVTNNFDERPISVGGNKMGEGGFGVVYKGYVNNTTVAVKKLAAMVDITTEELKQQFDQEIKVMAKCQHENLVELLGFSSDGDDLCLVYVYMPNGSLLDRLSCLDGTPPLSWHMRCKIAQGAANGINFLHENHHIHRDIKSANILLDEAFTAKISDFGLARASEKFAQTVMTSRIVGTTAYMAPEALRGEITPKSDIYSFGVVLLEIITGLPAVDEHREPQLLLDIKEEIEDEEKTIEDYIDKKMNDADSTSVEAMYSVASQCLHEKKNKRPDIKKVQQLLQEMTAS
# [25] = target: Serine/threonine-protein kinase PAK 5 (Homo sapiens) (UniProt Q9P286); assay: Inhibition of recombinant PAK5 (unknown origin) assessed as residual activity using [gamma-33P]ATP as substrate at 1 uM
# Sequence of Serine/threonine-protein kinase PAK 5 (Homo sapiens) (Q9P286 whole entry, looked up): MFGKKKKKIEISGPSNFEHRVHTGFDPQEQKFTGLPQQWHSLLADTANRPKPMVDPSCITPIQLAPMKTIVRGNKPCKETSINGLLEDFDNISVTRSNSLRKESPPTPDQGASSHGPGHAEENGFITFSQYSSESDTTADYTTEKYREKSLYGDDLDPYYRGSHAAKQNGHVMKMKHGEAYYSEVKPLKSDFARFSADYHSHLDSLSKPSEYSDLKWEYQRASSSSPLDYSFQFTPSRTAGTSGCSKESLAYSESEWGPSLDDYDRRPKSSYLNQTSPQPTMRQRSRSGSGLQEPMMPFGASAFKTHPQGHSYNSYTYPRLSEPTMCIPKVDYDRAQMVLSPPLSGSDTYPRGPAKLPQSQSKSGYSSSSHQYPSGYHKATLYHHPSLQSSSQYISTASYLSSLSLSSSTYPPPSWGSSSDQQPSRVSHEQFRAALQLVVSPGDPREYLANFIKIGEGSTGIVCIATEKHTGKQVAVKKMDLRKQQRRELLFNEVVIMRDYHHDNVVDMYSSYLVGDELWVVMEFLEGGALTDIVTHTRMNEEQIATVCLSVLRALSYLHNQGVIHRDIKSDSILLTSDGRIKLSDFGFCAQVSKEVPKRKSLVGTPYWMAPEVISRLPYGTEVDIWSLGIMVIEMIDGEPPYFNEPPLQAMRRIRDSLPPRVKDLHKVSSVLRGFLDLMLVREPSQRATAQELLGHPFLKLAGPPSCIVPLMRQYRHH
# [26] = target: Serine/threonine-protein kinase PLK1 (Homo sapiens) (UniProt P53350); assay: Inhibition of recombinant PLK1 (unknown origin) assessed as residual activity using [gamma-33P]ATP as substrate at 1 uM; how it was run: as §2
# Sequence of Glycogen synthase kinase-3 beta (Homo sapiens) (P49841 whole entry, looked up): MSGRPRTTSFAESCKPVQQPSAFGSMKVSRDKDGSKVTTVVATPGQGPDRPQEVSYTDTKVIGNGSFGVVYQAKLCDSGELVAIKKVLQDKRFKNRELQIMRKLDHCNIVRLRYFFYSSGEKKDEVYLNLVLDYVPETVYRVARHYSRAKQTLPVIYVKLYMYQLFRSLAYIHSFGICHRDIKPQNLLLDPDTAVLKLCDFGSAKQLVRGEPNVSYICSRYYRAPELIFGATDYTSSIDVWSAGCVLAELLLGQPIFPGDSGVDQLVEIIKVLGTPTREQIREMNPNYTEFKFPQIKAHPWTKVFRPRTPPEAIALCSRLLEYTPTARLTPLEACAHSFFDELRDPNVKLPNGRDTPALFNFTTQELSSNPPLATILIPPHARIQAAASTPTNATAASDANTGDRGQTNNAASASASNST
Activity [1] [%],Activity [2] [%],Activity [3] [%],Activity [4] [%],Activity [5] [%],Activity [6] [%],IC50 [7] [nM],Activity [8] [%],Activity [9] [%],Activity [10] [%],Activity [11] [%],Activity [12] [%],Activity [13] [%],Activity [14] [%],Activity [15] [%],IC50 [16] [nM],Activity [17] [%],Activity [18] [%],Activity [19] [%],Activity [20] [%],Structure (SMILES),other results
37,29,35,11,73,85,2100,35,13,6,32,50,27,58,17,140,8,41,73,42,CC[C@H](CO)Nc1nc(NC(=N)N)c2ncn(C(C)C)c2n1,Activity [21]: 15%; Ratio [22]: 0.08; Activity [23]: 19%; Activity [24]: 21%; Activity [25]: 18%; Activity [26]: 108%
28,22,43,9,57,73,900,71,12,6,15,28,16,46,13,37,6,48,61,40,CC[C@@H](CO)Nc1nc(NC(=N)N)c2ncn(C(C)C)c2n1,Activity [21]: 11%; Ratio [22]: 0.09; Activity [23]: 16%; Activity [24]: 11%; Activity [25]: 15%; Activity [26]: 108%
